Here are results for 18 compounds from PubChem BioAssay.

A short description of assay [1]: S. cerevisiae growth inhibition in permissive medium (OD615), pilot counter-assay for S. cerevisiae lifespan shortening project, permissive growth control (AID 705;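 active = growth inhibition above 25% in both replicates, a cutoff set 3 SD above the mean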). The note with it: OD615, 24 h, at 10 µM, active compounds read high. The essentials:
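System: Engineered DeaD yeast | Buffer or medium: SC raffinose/galactose permissive medium | Incubation: Cells pre-grown 4 h, then 24 h compound exposure, 30 °C humidified | Measured by: Absorbance (optical density) at 615 nm | Read-out: Reduction in yeast growth (OD615)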

Assay [2] is described as follows: S. cerevisiae growth inhibition in restrictive medium, OD615, pilot screen, restrictive growth control, yeast lifespan reduction project (AID 706;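 active = growth inhibition above a set limit, 3 SD over mean compound inhibition, in both replicates, cut at about 43% in these data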;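 also: modified DeaD lifespan yeast strain shifted to restrictive glucose medium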). The conditions noted are these: OD615, 48 h, at 10 µM, active compounds read high. The essentials:
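Material: modified S. cerevisiae; Medium: glucose-based CSMM-D restrictive medium; Compound dosing: one concentration, 10 µM final, 0.25% DMSO; Incubation: 48 h compound exposure at 30 °C; Measured by: OD615.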

Assay [3] is described as follows: doxorubicin toxicity protection in MRP-1 cells – H69AR cells, CellTiter-Glo, duplicate, MRP-1 activator project, pilot screen (AID 807;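 active = viability increase at or above a cutoff of the median across tested compounds plus 3 SD, cut at about 8.5% in these data, passing the limit was not always enough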;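 also: compound pretreatment 18-22 h then 72 h combined with doxorubicin; 0% = doxorubicin alone and 100% = vehicle without doxorubicin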). The conditions noted are these: H69AR viability with doxorubicin, CellTiter-Glo luminescence; at 10 µM; active compounds read high. For orientation: Cellular ATP, detected with luciferase, serves as a proxy for viable cell number.
Assay [4] can be described thus: viability of HCT116 without oncogenic beta-catenin – human colon tumor cells, pilot screen (AID 823;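 active = cell viability at or below a set limit in both duplicate runs, the limit being the all-compound median minus 4 SD, cut at about 23% in these data, passing the limit was not always enough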;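 also: 0% = wells killed by 20 µM Hyamine and 100% = untreated DMSO cell wells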). The note with it: HCT116 beta-catenin knockout viability, CellTiter-Glo, 60 h; at 10 µM; active compounds read low.
Assay [5] in a line: viability of PTEN-null HCT116 cells – cell-based, HCT116 clonal line, CellTiter-Glo, pilot screen (AID 824;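 active = viability at or below 27.92% in each of two runs, the all-compound median minus 4 SD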;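 also: 0% = 20 µM Hyamine control and 100% = vehicle cell control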). The conditions noted are these: HCT116 PTEN-deleted viability, 60 h, at 10 µM, active compounds read low.
Assay [6] in a line: RAM pathway blockade in budding yeast – dse1pr::URA3 reporter, 5-FOA selection, pilot screen (AID 869;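 active = inhibition over a set limit, the all-compound mean plus 3 SD, in both replicate runs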;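 also: 0% = DMSO wells with no growth and 100% = 10 µM 1-NA-PP1 with full growth; RAM network block rescues cells from 5-FOA so hits raise OD615 growth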). The note with it: S. cerevisiae dse1pr::URA3 5-FOA growth, OD615, 2 d; at 10 µM; active compounds read high; strain carries analog-sensitive mutant Cbk1 kinase.
A short description of assay [7]: RAM signaling pathway blockade in yeast – S. cerevisiae, Pdr1DBD-CYC8 efflux-inhibited sensitized strain, primary screen (AID 1298).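 Also: 0% = DMSO untreated cells without growth and 100% = 10 µM 1-NA-PP1 full growth; higher means more yeast growth rescued from 5-FOA killing.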 The conditions noted are these: S. cerevisiae cbk1-as DSE1-URA3 strain, 5-FOA growth OD615, 2 d; at 50 µM; active compounds read high.

SMILES strings stand for the structures. A number with no mark means an inactive call. Records with an inconclusive call do not appear. Calls of active or inactive are those of the source.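 The calls were made as follows, unless noted: active = RAM network inhibition above 8.4% in each of two replicates, 3 SD over the compound average; inconclusive = above 8.4% inhibition in only one replicate; inactive = 8.4% inhibition or less in each replicate.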

What is called viability is a read-out of living cells in per cent, often relative to untreated cells. For orientation: inhibition means the change of the read-out against control, counted positive when it falls. Regarding `O=c1c2cc(-c3ccccc3)sc2ncn1/N=C/c1ccco1`, the growth inhibition in assay [1] was -7.51%; in assay [2], 0.525%. The viability increase in assay [3] was -2.49%. The viability in assay [4] was 96.6%; in assay [5], 82%. Further, in assay [6], the inhibition was 1.5%. In addition, the RAM network inhibition in assay [7] was 5.9%.

For the compound `CC(C)NS(=O)(=O)c1ccc(CCC(=O)NCc2ccco2)cc1`, the growth inhibition in assay [1] is -15.3%; in assay [2] it was -22.4%. Besides, the viability increase in assay [3] was -3.3%. Moreover, the viability was 93.1% in assay [4] and 97% in assay [5]. In addition, the inhibition in assay [6] is 1.55%. Also, in assay [7], the RAM network inhibition is -0.53%.

Turning to `CS(=O)(=O)N1CCN(Cc2ccccc2C(F)(F)F)CC1`, the growth inhibition in assay [1] is -19.1%; in assay [2] it was -5.12%. In assay [3], the viability increase was 0.93%. Besides, the figures for the viability in assay [4] and in assay [5] were 91.1% and 94%, respectively. Moreover, the inhibition in assay [6] is -0.185%. Moreover, the RAM network inhibition in assay [7] is 6.47%.

Turning to `COc1ccc(OC)c(NC(=O)c2c(NC(=O)CNCc3ccco3)sc3c2CCC3)c1`, the growth inhibition in assay [1] was -0.125%; in assay [2], -0.495%. For the same compound, the viability increase in assay [3] was -3.56%. Further, the viability in assay [4] is 95.8%; in assay [5], 88.2%. Moreover, in assay [6], the inhibition is 1.28%. Further, the RAM network inhibition in assay [7] was 7.95%.

With `Cc1cccc(-c2nc(CS(=O)CC(=O)NCC3CCCO3)c(C)o2)c1` (stereo unspecified), the growth inhibition in assay [1] was 4.35%; in assay [2] it was 17.3%. Moreover, the viability increase in assay [3] was -2.27%. Also, the viability in assay [4] was 105%; in assay [5], 96.3%. The inhibition in assay [6] was 0.725%. In assay [7], the RAM network inhibition was 2.14%.

`O=C(C1CC1)N1CCc2cc(Br)cc(S(=O)(=O)NCCCN3CCCC3)c21`: the results for the growth inhibition in assay [1] and in assay [2] were -9.22% and -4.36%, respectively. Also, the viability increase in assay [3] is -2.47%. Also, the viability is 87.6% in assay [4] and 86.3% in assay [5]. The inhibition in assay [6] was 0.08%. The RAM network inhibition in assay [7] is 5.37%.

With `CN1CCN(CCNC(=O)c2cc3c(=O)n(C)c4ccccc4c3n2C)CC1`, the figures for the growth inhibition in assay [1] and in assay [2] were -12.9% and -20%, respectively. For the same compound, the viability increase in assay [3] is -4.6%. Further, the results for the viability in assay [4] and in assay [5] were 82.3% and 81.3%, respectively. Also, the inhibition in assay [6] was 0.755%. Moreover, in assay [7], the RAM network inhibition is 1.04%.

Consider `COc1ccc(-c2cn3c(C)c(C(=O)N4CCN(c5ccccc5F)CC4)sc3n2)cc1`, for which the growth inhibition is 2.91% in assay [1] and -0.695% in assay [2]. Further, the viability increase in assay [3] is 0.81%. Moreover, the viability in assay [4] was 78.9%; in assay [5], 78%. Further, in assay [6], the inhibition is 2.13%. In addition, the RAM network inhibition in assay [7] was 18.2% (active).

Regarding `Nc1nc2n(n1)C(c1ccccc1)CC(c1ccc(F)cc1)N2` (stereo unspecified), the results for the growth inhibition in assay [1] and in assay [2] were -2.32% and 16.9%, respectively. Also, the viability increase in assay [3] was -0.53%. For the same compound, the viability is 97.9% in assay [4] and 98.2% in assay [5]. In addition, the inhibition in assay [6] is 0.145%. The RAM network inhibition in assay [7] is 0.84%.

Regarding `CC1(C(=O)NC2CCCCC2)CCC(=O)N1Cc1cccnc1` (stereo unspecified), the growth inhibition was -8.59% in assay [1] and -7.4% in assay [2]. In assay [3], the viability increase was -0.54%. Moreover, the viability was 102% in assay [4] and 104% in assay [5]. Further, in assay [6], the inhibition was 0.95%. Moreover, the RAM network inhibition in assay [7] was 0.89%.

Regarding `CC(=O)c1c(N(C)C)ccnc1C(F)(F)F`, the growth inhibition in assay [1] was -3.09%; in assay [2], 8.03%. Besides, the viability increase in assay [3] is -2.95%. The viability was 107% in assay [4] and 95.4% in assay [5]. In addition, the inhibition in assay [6] is 1.92%. Besides, the RAM network inhibition in assay [7] is 0.62%.

As for `CC(CNC(=O)c1ccc(Br)o1)NC(=O)c1ccc(Br)o1` (stereo unspecified), the growth inhibition was -0.8% in assay [1] and 2.43% in assay [2]. For the same compound, the viability increase in assay [3] was -0.71%. The viability in assay [4] is 99%; in assay [5], 97.8%. The inhibition in assay [6] is 1.46%. In addition, in assay [7], the RAM network inhibition was 1.17%.

As to `CN(C)CCNC(=O)c1ccc(CS(=O)(=O)c2c(Cl)cccc2Cl)o1`, the figures for the growth inhibition in assay [1] and in assay [2] were -2.3% and -9.77%, respectively. The viability increase in assay [3] is -1.24%. The viability in assay [4] was 99.2%; in assay [5], 97.6%. Moreover, the inhibition in assay [6] was 2.96%. Further, the RAM network inhibition in assay [7] was -1.13%.

Turning to `Cc1cc(Nc2ccc3c(c2)OCCO3)n2nc(C)nc2n1`, the growth inhibition in assay [1] is -5.2%; in assay [2], 11.4%. Besides, the viability increase in assay [3] was -2.09%. In addition, the viability in assay [4] is 106%; in assay [5], 102%. Also, the inhibition in assay [6] is 2.84%. For the same compound, in assay [7], the RAM network inhibition is 1.45%.

Take `CC(C)(C)NC(=O)CSc1nccn1Cc1ccccc1`: the growth inhibition was -11.7% in assay [1] and -5.1% in assay [2]. Also, the viability increase in assay [3] was -1.52%. Moreover, the viability is 95.9% in assay [4] and 93% in assay [5]. In addition, the inhibition in assay [6] is 1.66%. The RAM network inhibition in assay [7] is 4.82%.

In the case of `Cc1ccc(-n2ncc3c(=O)[nH]c(SCC(=O)N4CCCC4)nc32)cc1C`, the values for the growth inhibition in assay [1] and in assay [2] were -6.01% and -4.8%, respectively. Besides, the viability increase in assay [3] is -4.32%. The values for the viability in assay [4] and in assay [5] were 105% and 91.8%, respectively. In assay [6], the inhibition was 1.81%. In addition, the RAM network inhibition in assay [7] is 1.73%.

With `COc1ccc(-c2cn3c(C)c(C(=O)NC(C)(C)C)sc3n2)cc1`, the growth inhibition was -8.09% in assay [1] and -9.73% in assay [2]. Also, the viability increase in assay [3] is -5.94%. Besides, the viability was 81.5% in assay [4] and 85.7% in assay [5]. Moreover, the inhibition in assay [6] is 0.645%. Moreover, the RAM network inhibition in assay [7] was 1.82%.

As to `O=S(=O)(c1ccc(Br)cc1)N1CCn2c(nc3ccccc32)C1`, the growth inhibition in assay [1] is -6.87%; in assay [2], -3.65%. Further, the viability increase in assay [3] was -2.52%. Besides, the viability was 101% in assay [4] and 97.5% in assay [5]. Besides, the inhibition in assay [6] was 2.46%. Further, in assay [7], the RAM network inhibition was 6.31%.
